Test system: MS2 coat protein
Assay: apparent Kd, MS2 coat protein; higher = weaker binding; RNA-MaP array; FMN 200 µM where present
Summary of the method: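 Stalled E. coli RNA polymerase transcribed the designs on Illumina sequencing-chip clusters. SNAP-549-labelled MS2 coat protein was titrated from 0.7 or 1.5 nM, doubling to 3 µM, without and then with constant ligand, in 100 mM Tris-HCl pH 7.5, 80 mM KCl, 4 mM MgCl2, BSA, DTT, yeast tRNA and Tween-20. Per-cluster binding curves were fitted to green signal normalised to red-channel RNA signal and control-cluster median Fmax. The apparent Kd is the median of the filtered fits.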

[1] = designed as: OFF switch for flavin mononucleotide, no ligand
[2] = ligand present: flavin mononucleotide, designed as: OFF switch for flavin mononucleotide
[3] = designed as: ON switch for flavin mononucleotide, no ligand
[4] = ligand present: flavin mononucleotide, designed as: ON switch for flavin mononucleotide

## UGUGAGUUGAUGUUAGAUAGGAGAACAUGAGGAUCACCCAUGUAGGAUAUUCAAAGACGAAGAUAGAAGAAGGACAUAGGUUUC
[1]
  apparent Kd: 17.7 nM
[2]
  apparent Kd: 21.5 nM

## UGUGCUAUGUAGAAGGCAGAUCUGAUUCAGAUCUGAGGAUAUACAUGAGGAUCACCCAUGUUAUGCACCAGCACGAGAGUGCAA
[1]
  apparent Kd: 8.13 nM
[2]
  apparent Kd: 16 nM

## UGUGCUAUGUAGAAGGCAGAUCUGAUUCAGAUCUGAGGAUAUACAUGAGGAUCACCCAUGUUAUGCACCAGCACGAGAGUGCAC
[1]
  apparent Kd: 7.89 nM
[2]
  apparent Kd: 17.1 nM

## UGUGUCAUCGAGAAGGCCUCAACAUGAGGAUCACCCAUGUUGUAAUAUGGGAGGAUAUCGAUGAUACAGCUACGUUUCGUAGCC
[3]
  apparent Kd: 18.4 nM
[4]
  apparent Kd: 5.67 nM

## UGUGUGUGACAGGAUAUGCUGGUUAUGAGACGGGUAGAAGGGUCUACAUGAGGAUCACCCAUGUGGCCGGUUGG
[1]
  apparent Kd: 19 nM
[2]
  apparent Kd: 21.2 nM

## UGUGUGUGAGGAUAUACAUGAGGAUCACCCAUGUAGCGCGCGCGUAUUCGUGUGUGUUGUAGAAGGCGCGCGCG
[1]
  apparent Kd: 33 nM
[2]
  apparent Kd: 30.5 nM

## UGUGUGUGGCAGGAUAUGCAGGUAGUAGGACGGGUAGAAGGGUCUACAUGAGGAUCACCCAUGUGGCCGGUUGG
[1]
  apparent Kd: 16.8 nM
[2]
  apparent Kd: 18.1 nM

## UGUGUGUUUGUGAGGAUAUGCGCGCGGAAAUGUGUGUAGAAGGCACAUGAGGAUCACCCAUGUAAGGGCGCGCG
[1]
  apparent Kd: 596 nM
[2]
  apparent Kd: 439 nM

## UGUGUUAUUGGAGGAUAUCGAUAUCAAACAUGAGGAUCACCCAUGUUGAGGAUCACACAUGUAAAUGAGAAGGCCGACGUAGUG
[3]
  apparent Kd: 12.5 nM
[4]
  apparent Kd: 16.2 nM

## UGUGUUAUUGGAGGAUAUCGAUAUCAAACAUGAGGAUCACCCAUGUUGAGGAUCACACAUGUACAUGAGAAGGCCGACGUAGUG
[3]
  apparent Kd: 13.3 nM
[4]
  apparent Kd: 14.5 nM

## UGUGUUAUUGGAGGAUAUCGAUAUCAAACAUGAGGAUCACCCAUGUUGAGGAUCACACAUGUCCAUGAGAAGGCCGACGUAGUG
[3]
  apparent Kd: 10.5 nM
[4]
  apparent Kd: 10.5 nM

## UGUUGUAUUACAGGAUAUCUAGUAUUAUUAUUUAGAGAAGGGUAUUCACAUGAGGAUCACCCAUGUAUAUACGAGGAAGUUGUG
[3]
  apparent Kd: 38.2 nM
[4]
  apparent Kd: 40.1 nM

## UGUUGUAUUACAGGAUAUCUAGUAUUUAUAUUUAGAGAAGGGUAUUCACAUGAGGAUCACCCAUGUAUAUACGAGGAAGUUGUG
[3]
  apparent Kd: 46.3 nM
[4]
  apparent Kd: 49.2 nM

## UGUUGUAUUACAGGAUAUCUAGUAUUUUGAUUUAGAGAAGGGUAUUCACAUGAGGAUCACCCAUGUAUAUACGAGGAAGUUGUG
[3]
  apparent Kd: 52.4 nM
[4]
  apparent Kd: 57.4 nM

## UGUUGUAUUACAGGAUAUCUAUGAUUUUUAUAUAGAGAAGGGUAUUCACAUGAGGAUCACCCAUGUAUAUACGAGGAAGUUGUG
[3]
  apparent Kd: 49 nM
[4]
  apparent Kd: 56 nM

## UGUUGUAUUACAGGAUAUCUAUUAGGUUUAUUUAGAGAAGGGUAUUCACAUGAGGAUCACCCAUGUAUAUACGAGGAAGUUGUG
[3]
  apparent Kd: 56.2 nM
[4]
  apparent Kd: 63.3 nM

## UGUUGUAUUACAGGAUAUCUAUUAGUAUUAUUUAGAGAAGGGUAUUCACAUGAGGAUCACCCAUGUAUAUACGAGGAAGUUGUG
[3]
  apparent Kd: 46.9 nM
[4]
  apparent Kd: 48.4 nM

## UGUUGUAUUACAGGAUAUCUAUUAUUUUUAUUUAGAGAAGGGUAUUCACAUGAGGAUCACCCAUGUAUAUACGAGGAAGAUGUG
[3]
  apparent Kd: 91.5 nM
[4]
  apparent Kd: 107 nM

## UGUUGUUCCGCAGGAUAUGUAUUGGAUUACAAUACAGAAGGGCGAUAACAUGAGGAUCACCCAUGUGUGGACAAUAAGGAAGAG
[3]
  apparent Kd: 708 nM
[4]
  apparent Kd: 67.1 nM

## UGUUUGCGGCAGGAUAUCCAUCCGCGGUGUGGUGGAGAAGGGCUGACAUGAGGAUCACCCAUGUGCGUCCUGUU
[1]
  apparent Kd: 23.6 nM
[2]
  apparent Kd: 27.9 nM

## UUAAAACAUGAGGAUCACCCAUGUGAGGAUAUGAGCCGACUGUCCUGUCGGCAUGUAGUCAGAAGGUGCAGGGU
[1]
  apparent Kd: 62.2 nM
[2]
  apparent Kd: 109 nM

## UUAAAUCAUGUAGGAUAUGCAUGGCGAAGCUACGCAGAAGGACAUGAGGAUCACCCAUGUGCUAGCUACCGGAGACGGUGGCAA
[1]
  apparent Kd: 57.7 nM
[2]
  apparent Kd: 195 nM

## UUAAAUCAUGUAGGAUAUGCAUGGCGAAGCUACGCAGAAGGACAUGAGGAUCACCCAUGUUAUAGCUACCCAGAACGGUGGCAA
[1]
  apparent Kd: 75.5 nM
[2]
  apparent Kd: 267 nM

## UUAAAUCAUGUAGGAUAUGCAUGGCGAAGCUACGCAGAAGGACAUGAGGAUCACCCAUGUUAUAGCUACCGAGUUCGGUGGCAA
[1]
  apparent Kd: 109 nM
[2]
  apparent Kd: 224 nM

## UUAACAUGAGGAUCACCCAUGUAAAGAACGGUUAAUUAAAGUGAGGAUAUACAAAAUUUUAUAUUGUAGAAGGCACUGGGUACA
[4]
  apparent Kd: 22.9 nM

## UUAACAUGAGGAUCACCCAUGUAUAGAUCGGUUAAUAGAAGUGAGGAUAUGCUUAAAAUAAGGUAGCAGAAGGCACUGGGUACU
[3]
  apparent Kd: 24.2 nM
[4]
  apparent Kd: 28.7 nM

## UUAACUCAUGUAGGAUAUGCAUGGCGAAGCUACGCAGAAGGACAUGAGGAUCACCCAUGUUCUAGCGUCUGGAUACAGAUGCAA
[1]
  apparent Kd: 56.1 nM
[2]
  apparent Kd: 227 nM

## UUAAGUCAUGUAGGAUAUCCGAGGCGAAGCGUUGGAGAAGGACAUGAGGAUCACCCAUGUUCUAGCGUCUGAGUACAGAUGCAA
[1]
  apparent Kd: 22.7 nM
[2]
  apparent Kd: 33.7 nM

## UUAAUUAAUUAAUUAUACAUGAGGAUCACCCAUGUAAGUGAUCAGGAUAUCAGCUCGAAUAGAGCUGAGAAGGGAUACAUGUAA
[3]
  apparent Kd: 199 nM
[4]
  apparent Kd: 111 nM

## UUAAUUAAUUAGAAGGCAUGUCAUAAGACAUGAGGAUCACCCAUGUAGUUAAGGCGAAAGCCGCAUGAGGAUAUAUAAAUAUAU
[3]
  apparent Kd: 552 nM
[4]
  apparent Kd: 319 nM

## UUAAUUAUACAAGGAUAUCUAUUGUUGUUUCGACUUACAUGAGGAUCACCCAUGUUAAUAUGUUUAGAGAAGGUGUAUUUUCAG
[3]
  apparent Kd: 55.1 nM
[4]
  apparent Kd: 35.8 nM

## UUACACUUGAGGGUCUCCCUUGACAUGAGGAUCACCCAUGUGCAGGAUAUACGUGUGAUGGUAUAGUAGAAGGGCACUCUAUGU
[1]
  apparent Kd: 23 nM
[2]
  apparent Kd: 29.7 nM

## UUACAUACAAAGGUACAUGAGGAUCACCCAUGUUUAUUGGGAAGAAGGGUAACAGUACUACAUAUAUAGGAUAUUUCACAAAUG
[3]
  apparent Kd: 195 nM
[4]
  apparent Kd: 144 nM

## UUACAUACAAAGUUACAUGAGGAUCACCCAUGUUUAUUGGGAAGAAGGGUAACAUUAUUAAAUAUAUAGGAUAUUUCACAAUUG
[3]
  apparent Kd: 558 nM
[4]
  apparent Kd: 359 nM

## UUACCUCAUAUGGUUACAUGAGGAUCACCCAUGUGAAUAGCACAGGAUAUCACGAGGGCCACGUGUGAGAAGGGUGAUGUGAGG
[3]
  apparent Kd: 438 nM
[4]
  apparent Kd: 167 nM

## UUACCUCAUGAGAAGGACAUGAGGAUCACCCAUGUAGGAUAUCGUGGGAGACUGGUAUUGAAUCUUCGGAUUCAAUACCUGUCU
[3]
  apparent Kd: 454 nM
[4]
  apparent Kd: 27.9 nM

## UUACCUCAUGAGAAGGCGAUCAUGAAACAUGAUCGAGGAUAUCAUGUAAACAUGAGGAUCACCCAUGUAUGGGUAUUAUGGUAA
[3]
  apparent Kd: 166 nM
[4]
  apparent Kd: 44.1 nM

## UUACUAUUACAGAAGGUUAAAUAAUAUAUAAAUGAAGGAUAUGUAACAUGAGGAUCACCCAUGUUUCACCCACAUGAGGAUCAC
[1]
  apparent Kd: 13.9 nM
[2]
  apparent Kd: 12 nM

## UUACUCAUGUAAGGAUAUGCAGCCGAAACGGCUGCAGAAGGUACUAAAAUACAUGAGGAUCACCCAUGUCUUUUUAUUUUAGAC
[3]
  apparent Kd: 197 nM
[4]
  apparent Kd: 129 nM

## UUACUCAUGUAAGGAUAUGCAGCCGAAACGGCUGCAGAAGGUACUACAAUACAUGAGGAUCACCCAUGUAAAAUAAAUAAAGUU
[3]
  apparent Kd: 53.7 nM
[4]
  apparent Kd: 22.7 nM

## UUACUCAUGUAAGGAUAUGCAGCCGUUUCGGCUGCAGAAGGUACUAUACUACAUGAGGAUCACCCAUGUCUAUAAAAUAAAGAC
[3]
  apparent Kd: 123 nM
[4]
  apparent Kd: 44.4 nM

## UUACUGCGAGGAUAUGCGAUCCAGACCAUGAUGUAAUUCCGACAUGAGGAUCACCCAUGUAGAAGGUGCAGUGG
[1]
  apparent Kd: 22.4 nM
[2]
  apparent Kd: 27.1 nM

## UUACUUCAUGAGAAGGACAUGAGGAUCACCCAUGUAGGAUAUCGUGGGAGACUGGUAUUGAAUCUUCGGAUUCAAUACCAGUCU
[3]
  apparent Kd: 56.9 nM
[4]
  apparent Kd: 9.15 nM

## UUACUUUUACAGAAGGUUUAAUAAUAUAUAAAAGAAGGAUAUGUAACAUGAGGAUCACCCAUGUUUCACCCACAUGAGGAUCAU
[1]
  apparent Kd: 11.5 nM
[2]
  apparent Kd: 9.79 nM

## UUAGCAACAUGAGGAUCACCCAUGUAGGAUAUCGCUAUUGUAAUCAUGAAACAUGAUUACAAUAGCGAGAAGGACAUAUGCUAA
[1]
  apparent Kd: 6.42 nM
[2]
  apparent Kd: 9.48 nM

## UUAGCAACAUGAGGAUCACCCAUGUAGGAUAUCGCUAUUGUAAUCAUGAAACAUGAUUACAAUAGCGAGAAGGACAUAUGCUAG
[1]
  apparent Kd: 9.88 nM
[2]
  apparent Kd: 10.7 nM

## UUAGCGUAGGUAAGGAUAUGCUGGUCUAAUGAUCAGCAGAAGGUACAUGAGGAUCACCCAUGUGGAUUCGUUAU
[1]
  apparent Kd: 18.5 nM
[2]
  apparent Kd: 37 nM

## UUAUACAUGAGGAUCUCCCAUGACAUGAGGAUCACCCAUGUGCAGGAUAUACGUGUUAUAAUAUAGUAGAAGGGCAGUCUAUAU
[1]
  apparent Kd: 36.8 nM
[2]
  apparent Kd: 104 nM

## UUAUACGUUGAGGAUAUGCGAAUAAGUAUAGUUGCAGAAGGCGAUACAUGAGGAUCACCCAUGUUCAUGGACAU
[1]
  apparent Kd: 126 nM
[2]
  apparent Kd: 180 nM

## UUAUACGUUGAGGAUAUGCGACUUUGUAUAGUUGUAGAAGGCGAUACAUGAGGAUCACCCAUGUUUAUGGGCAU
[1]
  apparent Kd: 323 nM
[2]
  apparent Kd: 554 nM

## UUAUAUAGUGUGAGGAUAUGCUGGUCCUUGGAUCAGCAGAAGGCACAUGAGGAUCACCCAUGUAGUUUAUUAUU
[1]
  apparent Kd: 30.2 nM
[2]
  apparent Kd: 130 nM

## UUAUAUAGUGUGAGGAUAUGCUGGUCCUUGGAUCAGCAGAAGGCACAUGAGGAUCACCCAUGUAGUUUAUUUUA
[1]
  apparent Kd: 29 nM
[2]
  apparent Kd: 129 nM

## UUAUGAUUAAGAGGAUAUAUACAACAUGAGGAUCACCCAUGUACCCAUGUAGUAGAAGGCUUAUUUUUAUAUAAUAAUAUAAUU
[3]
  apparent Kd: 143 nM
[4]
  apparent Kd: 47.6 nM

## UUAUGGUUCAAGAAGGAUGUAUUUGACUUGUACAUAGGAUAUUGUUAUAUUGUUAAUUAUUGUAACAUGAGGAUCACCCAUGUA
[3]
  apparent Kd: 7.84 nM
[4]
  apparent Kd: 7.77 nM

## UUAUUACGAGGAUAUCGUUUUUAUCACAUGAGGAUCACCCAUGUAAUUUAUGUUUCGUUUCGAGAAGGCGUUUGUU
[1]
  apparent Kd: 23.4 nM
[2]
  apparent Kd: 19.6 nM
